Measured values: the M2OR odorant receptor database

Tested on: T1, A0A140T8K0
T1 sequence (whole entry): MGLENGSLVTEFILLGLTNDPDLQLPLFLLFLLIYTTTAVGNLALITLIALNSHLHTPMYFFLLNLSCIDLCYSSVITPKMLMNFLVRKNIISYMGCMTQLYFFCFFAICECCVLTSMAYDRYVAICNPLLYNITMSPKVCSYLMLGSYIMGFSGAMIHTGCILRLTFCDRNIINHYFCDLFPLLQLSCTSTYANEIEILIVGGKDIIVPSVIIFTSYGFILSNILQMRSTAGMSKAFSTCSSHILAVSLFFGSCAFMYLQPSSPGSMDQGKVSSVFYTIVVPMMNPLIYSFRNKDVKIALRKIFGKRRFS
Details: stereoisomer not certain
Outline: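 Assay methods differ from source to source, frequently being transient luciferase assays in mammalian cell lines. For each receptor–molecule pair, the label responsive (active) applies when the original authors judged the measured signal statistically different from baseline, and non-responsive (inactive) applies otherwise.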

Odorant receptor agonist call, inactive:
CCCCCC(=Cc1ccccc1)C(OC)OC, CCCCCCC(C=O)=Cc1ccccc1, CC=Cc1ccc(OC)cc1
